Assay results taken from ChEMBL document CHEMBL4014308, “Amphiphilic Tobramycin-Lysine Conjugates Sensitize Multidrug Resistant Gram-Negative Bacteria to Rifampicin and Minocycline” (J Med Chem, 2017).
In brackets after ≈: the same amount, converted by molar mass. Activity calls are given as the source filed them. No cut-off for these calls is given here.

Assays:
Type in all cases: functional
[1] = system: Escherichia coli; assay: Antibacterial activity against gentamicin/tobramycin/ciprofloxacin-resistant Escherichia coli isolate CANWARD-2011 97615 harboring AAC3-2A after 24 hrs by […] dilution method; conditions: isolate CANWARD-2011 97615, 24 h
[2] = system: Pseudomonas aeruginosa; assay: Antibacterial activity against Pseudomonas aeruginosa PAO1 after 18 hrs by microtiter dilution assay; conditions: PAO1, 18 h
How it was run: (§1)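 Broth microdilution following CLSI guidelines. An overnight culture was adjusted to 0.5 McFarland in saline, then diluted 1:50 in Mueller-Hinton broth. This inoculum was added in equal volume to 2-fold serial dilutions of agent in MHB and incubated 18 h at 37 °C. MIC was the lowest concentration with no visible growth.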

[3] = system: Pseudomonas aeruginosa; assay: Antibacterial activity against Pseudomonas aeruginosa PAO1 assessed as ratio of MIC after 25 serial passages to MIC before 25 serial passages by microtiter dilution assay
How it was run: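 Sequential passaging of wild-type PAO1 with single drugs or drug combinations. MIC was tested in MHB for 18 h. Cells from the well at half the MIC were adjusted to 0.5 McFarland in saline, diluted 1:50 in fresh MHB and used for the next MIC test. This was repeated for 25 passages, and the fold change in MIC was plotted against passage number.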

[4] = system: Streptococcus pneumoniae; assay: Antibacterial activity against Streptococcus pneumoniae ATCC 49619 after 24 hrs by […] dilution method; conditions: ATCC 49619, 24 h
[5] = system: Stenotrophomonas maltophilia; assay: Antibacterial activity against Stenotrophomonas maltophilia isolate CAN-ICU 62584 after 24 hrs by […] dilution method; conditions: isolate CAN-ICU 62584, 24 h
[6] = system: Pseudomonas aeruginosa; assay: Synergistic antibacterial activity against Pseudomonas aeruginosa PAO1 after 18 hrs in presence of rifampicin by checkerboard assay
How it was run: (§2)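 Checkerboard in MHB: antibiotic diluted along one axis and adjuvant along the other (10 × 7 matrix). Inoculum was a 1:50 dilution in MHB of a 0.5 McFarland saline suspension; incubated 18 h at 37 °C. Each FIC = concentration in the no-growth well divided by the MIC alone; FIC index = sum of both FICs. ≤0.5 synergy, 0.5–4 no interaction, ≥4 antagonism.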

[7] = system: Pseudomonas aeruginosa; assay: Antibacterial activity against multidrug/extremely drug-resistant/colistin-resistant Pseudomonas aeruginosa isolate 101243 after 18 hrs by microtiter dilution assay; conditions: isolate 101243, 18 h; how it was run: as §1
[8] = system: Pseudomonas aeruginosa; assay: Antibacterial activity against multidrug/extremely drug-resistant/colistin-susceptible Pseudomonas aeruginosa isolate 100036 after 18 hrs by microtiter dilution assay; conditions: isolate 100036, 18 h; how it was run: as §1
[9] = system: Pseudomonas aeruginosa; assay: Antibacterial activity against gentamicin-resistant Pseudomonas aeruginosa isolate CAN-ICU 62308 after 24 hrs by […] dilution method; conditions: isolate CAN-ICU 62308, 24 h
[10] = system: Pseudomonas aeruginosa; assay: Induction of cytoplasmic membrane depolarization in Pseudomonas aeruginosa PAO1 up to 1200 secs by diSC3-5 staining based fluorescence assay
How it was run: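 Mid-log PAO1 washed in 5 mM HEPES pH 7.4 with 20 mM glucose and resuspended to OD600 0.05. Cells were loaded with 0.2 mM EDTA and 0.4 µM diSC3-5 for 2 h at 37 °C in the dark, then equilibrated with 100 mM KCl for 30 min. Agent was added and fluorescence followed at 622/670 nm; agents tested at 32 µg/mL.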

[11] = system: Escherichia coli; assay: Antibacterial activity against gentamicin-resistant Escherichia coli isolate CAN-ICU 61714 after 24 hrs by […] dilution method; conditions: isolate CAN-ICU 61714, 24 h
[12] = system: Pseudomonas aeruginosa; assay: Antibacterial activity against multidrug/extremely drug-resistant/colistin-susceptible Pseudomonas aeruginosa isolate P262-101856 after 18 hrs by microtiter dilution assay; conditions: isolate P262-101856, 18 h; how it was run: as §1
[13] = system: Pseudomonas aeruginosa; assay: Antibacterial activity against multidrug/extremely drug-resistant/colistin-susceptible Pseudomonas aeruginosa isolate 101885 after 18 hrs by microtiter dilution assay; conditions: isolate 101885, 18 h; how it was run: as §1
[14] = system: Enterococcus faecium; assay: Antibacterial activity against Enterococcus faecium ATCC 27270 after 24 hrs by […] dilution method; conditions: ATCC 27270, 24 h
[15] = system: Acinetobacter baumannii; assay: Antibacterial activity against Acinetobacter baumannii isolate CAN-ICU 63169 after 24 hrs by […] dilution method; conditions: isolate CAN-ICU 63169, 24 h
[16] = system: Pseudomonas aeruginosa; assay: Antibacterial activity against gentamicin/tobramycin-resistant Pseudomonas aeruginosa isolate CANWARD-2011 96846 after 24 hrs by […] dilution method; conditions: isolate CANWARD-2011 96846, 24 h
[17] = system: Pseudomonas aeruginosa; assay: Antibacterial activity against multidrug/extremely drug-resistant/colistin-resistant Pseudomonas aeruginosa isolate 91433 after 18 hrs by microtiter dilution assay; conditions: isolate 91433, 18 h; how it was run: as §1
[18] = system: Pseudomonas aeruginosa; assay: Antibacterial activity against Pseudomonas aeruginosa ATCC 27853 after 24 hrs by […] dilution method; conditions: ATCC 27853, 24 h
[19] = system: Staphylococcus epidermidis; assay: Antibacterial activity against methicillin-susceptible Staphylococcus epidermidis isolate CANWARD-2008 81388 after 24 hrs by […] dilution method; conditions: isolate CANWARD-2008 81388, 24 h
[20] = system: Staphylococcus aureus; assay: Antibacterial activity against methicillin resistant Staphylococcus aureus ATCC 33592 after 24 hrs by […] dilution method; conditions: ATCC 33592, 24 h
[21] = system: Staphylococcus aureus; assay: Antibacterial activity against Staphylococcus aureus ATCC 29213 after 24 hrs by […] dilution method; conditions: ATCC 29213, 24 h
[22] = system: Enterococcus faecalis; assay: Antibacterial activity against Enterococcus faecalis ATCC 29212 after 24 hrs by […] dilution method; conditions: ATCC 29212, 24 h
[23] = system: Pseudomonas aeruginosa; assay: Antibacterial activity against multidrug/extremely drug-resistant/colistin-susceptible Pseudomonas aeruginosa isolate P264-104354 after 18 hrs by microtiter dilution assay; conditions: isolate P264-104354, 18 h; how it was run: as §1
[24] = system: Pseudomonas aeruginosa; assay: Synergistic antibacterial activity against Pseudomonas aeruginosa PAO1 after 18 hrs in presence of minocycline by checkerboard assay; how it was run: as §2
[25] = system: Pseudomonas aeruginosa; assay: Antibacterial activity against multidrug/extremely drug-resistant/colistin-susceptible Pseudomonas aeruginosa isolate P259-96918 after 18 hrs by microtiter dilution assay; conditions: isolate P259-96918, 18 h; how it was run: as §1
[26] = system: Klebsiella pneumoniae; assay: Antibacterial activity against Klebsiella pneumoniae ATCC 13883 after 24 hrs by […] dilution method; conditions: ATCC 13883, 24 h
[27] = system: Staphylococcus epidermidis; assay: Antibacterial activity against methicillin-resistant Staphylococcus epidermidis isolate CAN-ICU 61589 after 24 hrs by […] dilution method; conditions: isolate CAN-ICU 61589, 24 h
[28] = system: Escherichia coli; assay: Antibacterial activity against Escherichia coli ATCC 25922 after 24 hrs by […] dilution method; conditions: ATCC 25922, 24 h
[29] = system: Escherichia coli; assay: Antibacterial activity against amikacin-resistant Escherichia coli isolate CAN-ICU 63074 after 24 hrs by […] dilution method; conditions: isolate CAN-ICU 63074, 24 h

**Q.** `NC[C@H]1O[C@H](O[C@H]2[C@H](O)[C@@H](O[C@H]3O[C@H](CO)[C@@H](O)[C@H](N)[C@H]3O)[C@H](N)C[C@@H]2N)[C@H](N)C[C@@H]1O` [TOBRAMYCIN] was tested. Which MIC [1] did it give?
**A.** 128 µg/mL (≈ 274 µM)

**Q.** What about the MIC [2] of the same compound?
**A.** 0.25 µg/mL (≈ 0.535 µM)

**Q.** And the Ratio [3]?
**A.** 256

**Q.** What about the MIC [4] of the same compound?
**A.** 2 µg/mL (≈ 4.28 µM)

**Q.** What about the MIC [5] of the same compound?
**A.** > 512 µg/mL

**Q.** What about the Activity [6] of the same compound?
**A.** inactive

**Q.** And the MIC [7]?
**A.** 256 µg/mL (≈ 548 µM)

**Q.** And the MIC [8]?
**A.** 64 µg/mL (≈ 137 µM)

**Q.** What about the MIC [9] of the same compound?
**A.** 16 µg/mL (≈ 34.2 µM)

**Q.** What about the Activity [10] of the same compound?
**A.** Dose-dependent effect

**Q.** And the MIC [11]?
**A.** 8 µg/mL (≈ 17.1 µM)

**Q.** What about the MIC [12] of the same compound?
**A.** 512 µg/mL (≈ 1100 µM)

**Q.** What about the MIC [13] of the same compound?
**A.** 0.25 µg/mL (≈ 0.535 µM)

**Q.** And the MIC [14]?
**A.** 8 µg/mL (≈ 17.1 µM)

**Q.** And the MIC [15]?
**A.** 32 µg/mL (≈ 68.4 µM)

**Q.** What about the MIC [16] of the same compound?
**A.** 256 µg/mL (≈ 548 µM)

**Q.** And the MIC [17]?
**A.** 8 µg/mL (≈ 17.1 µM)

**Q.** What about the MIC [18] of the same compound?
**A.** 0.5 µg/mL (≈ 1.07 µM)

**Q.** What about the MIC [19] of the same compound?
**A.** ≤ 0.25 µg/mL

**Q.** And the MIC [20]?
**A.** ≤ 0.25 µg/mL

**Q.** And the MIC [21]?
**A.** ≤ 0.25 µg/mL

**Q.** And the MIC [22]?
**A.** 8 µg/mL (≈ 17.1 µM)

**Q.** What about the MIC [23] of the same compound?
**A.** 128 µg/mL (≈ 274 µM)

**Q.** And the Activity [24]?
**A.** inactive

**Q.** What about the MIC [25] of the same compound?
**A.** 128 µg/mL (≈ 274 µM)

**Q.** And the MIC [26]?
**A.** ≤ 0.25 µg/mL

**Q.** What about the MIC [27] of the same compound?
**A.** 1 µg/mL (≈ 2.14 µM)

**Q.** What about the MIC [28] of the same compound?
**A.** 0.5 µg/mL (≈ 1.07 µM)

**Q.** And the MIC [29]?
**A.** 8 µg/mL (≈ 17.1 µM)
